The test system of assay [1] is Radical scavenging activity. The assay can be described thus: Antioxidant activity of the compound assessed as DPPH radical scavenging activity at 400 ug/ml after 20 mins. It is filed as functional. The method in brief: (§1)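 Compound dissolved in methylene dichloride at the stated concentration, mixed with 4 mL 0.1 mM methanolic DPPH, held 20 min at ambient temperature; absorbance read at 517 nm. Scavenging % = (A_DPPH − A_test)/A_DPPH × 100. Triplicate; ascorbic acid positive control.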

Assay [2] deals with Mus musculus. The assay can be described thus: Analgesic activity Wistar albino mouse assessed as tail withdrawal latency time at 100 mg/kg, po administered by intragastric tube after 60 mins (reference value: 1.363 +/- 0.1297 sec). It is filed as functional.
Assay [3] has as its system Aspergillus fumigatus. Nature of the assay: Antifungal activity against Aspergillus fumigatus NCIM 902 at MIC after 3 to 4 days. Format: functional.
In assay [4] the test system is Klebsiella pneumoniae. Nature of the assay: Antibacterial activity against recultured Klebsiella pneumoniae after 16 to 18 hrs by serial dilution method. Format: functional. The method in brief:
(§2)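 Serial drug dilutions in Mueller-Hinton broth adjusted to pH 5.0 with phosphate buffer, inoculated with standardized bacterial suspension, incubated 16–18 h at 37 °C; MIC taken as lowest concentration without conspicuous growth.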

Assay [5] relates to Pseudomonas aeruginosa. The assay can be described thus: Antibacterial activity against Pseudomonas aeruginosa ATTC 27853 at MIC after 3 to 4 days by disc diffusion method. It is filed as functional. The procedure, abridged:
(§3)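 Agar well diffusion: seeded agar plates dried 1 h at 37 °C, wells punched and filled with test compound at MIC level in DMSO; DMSO solvent control. Plates in triplicate, kept at 37 °C for 3–4 days; zone of inhibition read.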
(In agar diffusion tests the substance spreads into inoculated agar from a disc or well.)

Assay [6] relates to Staphylococcus aureus. The assay can be described thus: Antibacterial activity against Staphylococcus aureus ATTC 25923 after 16 to 18 hrs by serial dilution method. Format: functional. The procedure, abridged: as §2
Assay [7] has as its system Talaromyces marneffei. Nature of the assay: Antifungal activity against recultured Penicillium marneffei at MIC after 3 to 4 days. It is filed as functional.
Assay [8] concerns Escherichia coli. The assay can be described thus: Antibacterial activity against Escherichia coli ATTC 25922 at MIC after 3 to 4 days by disc diffusion method. Format: functional. The method in brief:
as §3

Assay [9] has as its system Rattus norvegicus. The assay can be described thus: Antiinflammatory activity rat assessed as reduction of carrageenan-induced paw oedema at 100 mg/kg, po administered 30 mins before carrageenan challenge measured after 60 to 180 mins. It is filed as functional, organism-based. More on the design: dose 100 mg/kg. The method in brief:
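Rats randomly assigned, 100 mg/kg orally as suspension in 1% carboxymethyl cellulose, 30 min before carrageenan injected into right hind paw. Paw thickness measured with vernier callipers at 60, 120 and 180 min. Diclofenac reference; mean ± SEM, n = 6, vs vehicle control.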
A general note: In the carrageenan paw model, swelling and tenderness develop within hours.

Assay [10] has as its system Radical scavenging activity. Nature of the assay: Antioxidant activity of the compound assessed as DPPH radical scavenging activity at 200 ug/ml after 20 mins. It is filed as functional. The procedure, abridged: as §1
Assay [11] deals with Escherichia coli. Nature of the assay: Antibacterial activity against Escherichia coli ATTC 25922 after 16 to 18 hrs by serial dilution method. It is filed as functional. The procedure, abridged:
as §2

Assay [12] relates to Aspergillus fumigatus. The assay can be described thus: Antifungal activity against Aspergillus fumigatus NCIM 902 by serial plate dilution method. It is filed as functional.
Assay [13] has as its system Radical scavenging activity. The assay can be described thus: Antioxidant activity of the compound assessed as DPPH radical scavenging activity at 800 ug/ml after 20 mins. Format: functional. The method in brief: as §1
On the technique in general: DPPH is a stable violet radical that fades when it is reduced.

Assay [14] deals with Pseudomonas aeruginosa. Nature of the assay: Antibacterial activity against Pseudomonas aeruginosa ATTC 27853 after 16 to 18 hrs by serial dilution method. Format: functional. The method in brief:
as §2

For assay [15], the system named is Mus musculus. The assay can be described thus: Analgesic activity Wistar albino mouse assessed as tail withdrawal latency time at 100 mg/kg, po administered by intragastric tube after 180 mins (reference value: 1.363 +/- 0.1297 sec). It is filed as functional.
In assay [16] the test system is Talaromyces marneffei. The assay can be described thus: Antifungal activity against recultured Penicillium marneffei by serial plate dilution method. Format: functional.
Assay [17] relates to Aspergillus flavus. The assay can be described thus: Antifungal activity against Aspergillus flavus NCIM 524 by serial plate dilution method. Format: functional.
In assay [18] the test system is Trichophyton mentagrophytes. The assay can be described thus: Antifungal activity against recultured Trichophyton mentagrophytes at MIC after 3 to 4 days. It is filed as functional.
For assay [19], the system named is Mus musculus. Nature of the assay: Analgesic activity Wistar albino mouse assessed as tail withdrawal latency time at 100 mg/kg, po administered by intragastric tube after 120 mins (reference value: 1.363 +/- 0.1297 sec). It is filed as functional.
Assay [20] relates to Staphylococcus aureus. Nature of the assay: Antibacterial activity against Staphylococcus aureus ATTC 25923 at MIC after 3 to 4 days by disc diffusion method. Format: functional. The method in brief: as §3
For assay [21], the system named is Trichophyton mentagrophytes. Nature of the assay: Antifungal activity against recultured Trichophyton mentagrophytes by serial plate dilution method. It is filed as functional.
The test system of assay [22] is Aspergillus flavus. Nature of the assay: Antifungal activity against Aspergillus flavus NCIM 524 at MIC after 3 to 4 days. It is filed as functional.
In assay [23] the test system is Klebsiella pneumoniae. Nature of the assay: Antibacterial activity against recultured Klebsiella pneumoniae at MIC after 3 to 4 days by disc diffusion method. It is filed as functional. The method in brief:
as §3

The values that follow come from ChEMBL document CHEMBL1955832, “Facile synthesis, characterization and pharmacological activities of 3,6-disubstituted 1,2,4-triazolo[3,4-b][1,3,4]thiadiazoles and 5,6-dihydro-3,6-disubstituted-1,2,4-triazolo[3,4-b][1,3,4]thiadiazoles” (2012).

≈ marks a conversion by molar mass, not a printed value. Calls of active or inactive are those of the source. The rule behind the calls is not given here.

As a reminder, the inhibition is the share of the control response that was lost under treatment. In general, MIC refers to the lowest concentration found to suppress growth. A higher MIC goes with a need for much substance.

As for `COc1ccc(Br)c(-c2nnc3sc(-c4cc([N+](=O)[O-])cc([N+](=O)[O-])c4)nn23)c1`, the results for the inhibition in assay [1], in [10] and in [13] were 68.4%, 58.5% and 78%, respectively. For the same compound, the Time in assay [2] is recorded as 3.675 s; in assay [15], 2.425 s; in assay [19], 3.563 s. Further, the “diameter of the inhibition zone (DIZ)” value in assay [3] turned out to be 16 mm; in assay [5], 11 mm; in [7], 11 mm; in [8], 16 mm; in assay [18], 16 mm; in [20], 16 mm. Further, the “diameter of the inhibition zone (DIZ)” value in assay [22] and in assay [23] was 16 mm throughout. Further, the MIC in assay [4] was 13.1 µM (≈ 6.25 µg/mL); in assay [6], 13.1 µM (≈ 6.25 µg/mL); in assay [11] it was 13.1 µM (≈ 6.25 µg/mL); in [12], 13.1 µM (≈ 6.25 µg/mL); in assay [14] it was 26.2 µM (≈ 12.5 µg/mL); in assay [16], 26.2 µM (≈ 12.5 µg/mL). Moreover, the MIC in assay [17] and in assay [21] was 13.1 µM (≈ 6.25 µg/mL) throughout. In assay [9], the result was Active.
Turning to `COc1ccc(Br)c(-c2nnc3n2NC(c2ccc([N+](=O)[O-])cc2)S3)c1` (centres undefined), the values for the inhibition in assay [1], in assay [10] and in assay [13] were 72.4%, 53.2% and 82.7%, respectively. Besides, the Time in assay [2] is reported as 3.675 s; in assay [15] it was 2.425 s; in assay [19], 3.563 s. Further, the “diameter of the inhibition zone (DIZ)” value stood at 16 mm in assay [3]; 16 mm in [5]; 16 mm in assay [7]; 11 mm in assay [8]; 11 mm in [18]; 11 mm in assay [20]. In addition, the “diameter of the inhibition zone (DIZ)” value in assay [22] and in assay [23] was 16 mm in each case. Moreover, the MIC in assay [4] stood at 14.4 µM (≈ 6.25 µg/mL); in [6], 28.8 µM (≈ 12.5 µg/mL); in [11], 28.8 µM (≈ 12.5 µg/mL); in [12], 14.4 µM (≈ 6.25 µg/mL); in assay [14], 14.4 µM (≈ 6.25 µg/mL); in assay [16] it was 14.4 µM (≈ 6.25 µg/mL). For the same compound, the MIC in [17] was found to be 14.4 µM (≈ 6.25 µg/mL); in [21], 28.8 µM (≈ 12.5 µg/mL). For the same compound, in assay [9], the result was Active.
With `COc1ccc(Br)c(-c2nnc3n2NC(c2ccc(C)cc2)S3)c1` (centres undefined), the Time was determined as 2.403 s in [2], 2.438 s in assay [15] and 2.643 s in assay [19]. The “diameter of the inhibition zone (DIZ)” value in assay [3] worked out at 16 mm; in assay [5], 16 mm; in assay [7], 11 mm; in assay [8], 16 mm; in [18], 11 mm; in [20], 11 mm. Further, the “diameter of the inhibition zone (DIZ)” value in assay [22] and in assay [23] was 16 mm throughout. Moreover, the MIC in [4] was determined as 15.5 µM (≈ 6.25 µg/mL); in assay [6] it was 31 µM (≈ 12.5 µg/mL); in [11], 15.5 µM (≈ 6.25 µg/mL); in assay [12] it was 15.5 µM (≈ 6.25 µg/mL); in [14] it was 15.5 µM (≈ 6.25 µg/mL); in assay [16], 31 µM (≈ 12.5 µg/mL). Moreover, the MIC in assay [17] was found to be 15.5 µM (≈ 6.25 µg/mL); in [21] it was 31 µM (≈ 12.5 µg/mL). Further, the outcome in [9] was Active.
For the compound `O=C1O[C@H]([C@@H](O)CO)C(O)=C1O`, the inhibition in assay [1] is 95%; in [10], 87.6%; in assay [13] it was 96%.
Regarding `COc1ccc(Br)c(-c2nnc3n2NC(c2ccccc2OC)S3)c1` (centres undefined), the Time is recorded as 2.387 s in [2], 2.501 s in assay [15] and 2.652 s in assay [19]. Also, the “diameter of the inhibition zone (DIZ)” value in [3] is reported as 16 mm; in assay [5], 11 mm; in assay [7] it was 11 mm; in assay [8] it was 16 mm; in [18], 16 mm; in assay [20], 11 mm. Besides, the “diameter of the inhibition zone (DIZ)” value came to 16 mm in assay [22] and 11 mm in [23]. Also, the minimum inhibitory concentration (MIC) turned out to be 29.8 µM (≈ 12.5 µg/mL) in assay [4]; 29.8 µM (≈ 12.5 µg/mL) in [6]; 14.9 µM (≈ 6.25 µg/mL) in [11]; 14.9 µM (≈ 6.25 µg/mL) in assay [12]; 29.8 µM (≈ 12.5 µg/mL) in [14]; 29.9 µM (≈ 12.5 µg/mL) in [16]. Moreover, the MIC in assay [17] and in assay [21] was 14.9 µM (≈ 6.25 µg/mL) in each case. Moreover, the result in [9] was Active.
Turning to `COc1ccc(-c2nn3c(-c4cc(OC)ccc4Br)nnc3s2)cc1`, the Time in assay [2] is 2.379 s; in assay [15] it was 2.44 s; in assay [19] it was 2.674 s. For the same compound, the “diameter of the inhibition zone (DIZ)” value in assay [3] is reported as 16 mm; in assay [5], 16 mm; in [7], 11 mm; in assay [8], 16 mm; in [18], 16 mm; in [20] it was 16 mm. Moreover, the “diameter of the inhibition zone (DIZ)” value in assay [22] came to 11 mm; in assay [23], 16 mm. Also, the MIC in [4] came to 15 µM (≈ 6.25 µg/mL); in assay [6], 15 µM (≈ 6.25 µg/mL); in [11] it was 15 µM (≈ 6.25 µg/mL); in assay [12], 15 µM (≈ 6.25 µg/mL); in [14] it was 15 µM (≈ 6.25 µg/mL); in [16] it was 29.9 µM (≈ 12.5 µg/mL). Also, the values for the MIC in assay [17] and in [21] were 29.9 µM (≈ 12.5 µg/mL) and 15 µM (≈ 6.25 µg/mL), respectively. Also, the result in assay [9] was Active.
In the case of `COc1ccc(C2Nn3c(nnc3-c3cc(OC)ccc3Br)S2)c(OC)c1` (centres undefined), the results for the Time in [2], in assay [15] and in [19] were 2.39 s, 2.492 s and 2.642 s, respectively. Besides, the “diameter of the inhibition zone (DIZ)” value amounted to 11 mm in [3]; 16 mm in [5]; 16 mm in [7]; 16 mm in assay [8]; 11 mm in assay [18]; 11 mm in assay [20]. Besides, the “diameter of the inhibition zone (DIZ)” value in assay [22] stood at 11 mm; in [23] it was 16 mm. Further, the MIC in [4] is 13.9 µM (≈ 6.25 µg/mL); in assay [6], 27.8 µM (≈ 12.5 µg/mL); in [11], 13.9 µM (≈ 6.25 µg/mL); in [12] it was 27.8 µM (≈ 12.5 µg/mL); in assay [14], 13.9 µM (≈ 6.25 µg/mL); in assay [16], 13.9 µM (≈ 6.25 µg/mL). Besides, the MIC in [17] and in assay [21] was 27.8 µM (≈ 12.5 µg/mL) each time. Also, the result in assay [9] was Active.
